Test results taken from ChEMBL document CHEMBL2385029, “Cytotoxic activities of substituted 3-(3,4,5-trimethoxybenzylidene)-1,3-dihydroindol-2-ones and studies on their mechanisms of action” (Eur J Med Chem, 2013).
Calls of active or inactive are those of the source. No cut-off for these calls is given here.

Assays:
[1] = Cytotoxicity against human leukemia cells after 48 hrs; format: functional; settings: Leukemia cell; for CC50: read-out: LC50 (the source's name)
[2] = Cytotoxicity against human CNS cancer cells after 48 hrs; format: functional; settings: Cancer cell lines
Method in brief: (§1)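 NCI 60-cell panel, values averaged per subpanel. Compounds were dissolved in DMSO and first screened at a single 10⁻⁵ M dose. Active ones then went to five concentrations at ten-fold dilutions, top 10⁻⁴ M (10⁻³ M for some), with 48 h exposure.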

[3] = Cytotoxicity against human breast cancer cells after 48 hrs; format: functional; settings: Cancer cell lines; method in brief: as §1
[4] = Cytotoxicity against human colon cancer cells after 48 hrs; format: functional; settings: Cancer cell lines; method in brief: as §1
[5] = Cytotoxicity against human prostate cancer cells after 48 hrs; format: functional; settings: Cancer cell lines; for CC50: read-out: LC50 (the source's name); method in brief: as §1
[6] = Cytotoxicity against human renal cancer cells after 48 hrs; format: functional; settings: Cancer cell lines
B1647 = experiment: Cytotoxicity against human B1647 cells at 5 to 10 uM after 24 hrs by MTT assay; format: functional, cell-based
Method in brief: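 B1647 human AML cells grown in IMDM with 5% human serum (37 °C, 5% CO2); 10⁶ cells per well in 1 mL exposed to 5 or 10 µM compound (DMSO) for 24 h. MTT 0.5 mg/mL added for 4 h at 37 °C, formazan dissolved overnight in 10% SDS/0.01 M HCl, A570 read. Four independent experiments.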

[7] = Cytotoxicity against human melanoma cells after 48 hrs; format: functional; settings: Melanoma cell; for CC50: read-out: LC50 (the source's name)
[8] = molecular target: T1, NADPH oxidase 4 (Homo sapiens) (UniProt Q9NPH5); experiment: Inhibition of NOX4 in human nox2 silenced B1647 cells assessed as reduction of ROS production at 50 nM after 20 mins by DCFH-DA fluorescence assay; format: cell-based; settings: 5 or 10 uM, in the assay text read “at 5 or 10 uM after 30 mins” for “at 50 nM after 20 mins”
T1 sequence (whole entry): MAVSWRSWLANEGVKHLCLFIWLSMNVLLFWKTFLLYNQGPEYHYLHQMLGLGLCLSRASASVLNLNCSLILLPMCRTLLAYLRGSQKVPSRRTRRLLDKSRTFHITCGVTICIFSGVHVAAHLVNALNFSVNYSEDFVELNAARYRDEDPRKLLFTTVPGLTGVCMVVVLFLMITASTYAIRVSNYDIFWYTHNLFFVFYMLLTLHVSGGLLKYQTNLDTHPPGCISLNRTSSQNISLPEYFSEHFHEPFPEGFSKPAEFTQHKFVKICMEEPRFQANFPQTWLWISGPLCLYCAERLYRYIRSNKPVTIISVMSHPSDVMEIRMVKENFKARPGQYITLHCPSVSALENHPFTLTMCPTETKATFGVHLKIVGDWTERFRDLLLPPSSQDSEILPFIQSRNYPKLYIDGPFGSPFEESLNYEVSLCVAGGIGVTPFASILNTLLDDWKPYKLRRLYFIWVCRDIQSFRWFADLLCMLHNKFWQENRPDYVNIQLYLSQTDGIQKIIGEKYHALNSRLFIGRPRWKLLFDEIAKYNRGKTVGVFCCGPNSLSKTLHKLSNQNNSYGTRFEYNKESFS
Method in brief: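 B1647 cells nucleofected with Nox2 siRNA or scrambled siRNA (final 50 nM), used after 24–48 h. Compound treatment for 30 min, then 5 µM DCFH-DA loading for 20 min at 37 °C and DCF fluorescence read. Scrambled cells served as control.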

[9] = Inhibition of bovine brain tubulin assembly after 20 mins
[10] = Inhibition of nox4 expression in human B1647 cells at 10 uM after 24 hrs by Western blot analysis relative to control; format: functional
Method in brief: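 B1647 cells treated 24 h at 10 µM. Lysates (40 µg protein per lane) run on 10% SDS-PAGE and transferred to nitrocellulose. Blots probed with anti-Nox4, with β-tubulin as loading control, and detected by chemiluminescence. Bands quantified by densitometry in arbitrary units relative to control; three independent experiments.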

[11] = molecular target: T1, NADPH oxidase 4 (Homo sapiens); experiment: Inhibition of NOX4 in human B1647 cells assessed as reduction of ROS production after 20 mins by DCFH-DA fluorescence assay; format: cell-based; settings: in the assay text read “after 30 mins” for “after 20 mins”
Method in brief: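 B1647 cells given compound (DMSO) at 5 or 10 µM for 30 min, then at 1 × 10⁶/mL washed twice in PBS and loaded with 5 µM DCFH-DA for 20 min at 37 °C. DCF fluorescence read in multiwell plate; four independent experiments.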

[12] = Cytotoxicity against human NSCLC cells after 48 hrs; format: functional; settings: for CC50: read-out: LC50 (the source's name); method in brief: as §1
[13] = Cytotoxicity against human ovarian cancer cells after 48 hrs; format: functional; settings: Cancer cell lines; for CC50: read-out: LC50 (the source's name); method in brief: as §1

Row | Structure (SMILES) | GI50 [1] [µM] | GI50 [2] [µM] | TGI [2] [µM] | GI50 [3] [µM] | GI50 [4] [µM] | GI50 [5] [µM] | GI50 [6] [µM] | GI50 [7] [µM] | IC50 [9] [µM] | GI50 [12] [µM] | TGI [12] [µM] | GI50 [13] [µM] | TGI [13] [µM] | CC50 [1] [µM] | LC50 [2] [µM] | LC50 [4] [µM] | LC50 [6] [µM] | CC50 [7] [µM] | CC50 [12] [µM] | CC50 [13] [µM] | also measured
1 | COc1cc(/C=C2\C(=O)Nc3ccc(Br)cc32)cc(OC)c1OC | 2.1 | 14.8 | 56.2 | 3.2 | 6.2 | 11 | 14.1 | 10.2 | > 20 | 9.5 | 77.6 | 17 | 69.2 | – | – | – | – | – | – | – | TGI [3]: 45.7 µM; TGI [6]: 75.9 µM; Activity (B1647): Active; inhibition [8]: Active; fold change (FC) [10]: 0.86; inhibition [11]: Dose-dependent effect
2 | COc1cc(/C=C2\C(=O)N(Cc3ccc(Cl)cc3)c3ccccc32)cc(OC)c1OC | 1.5 | 3.4 | 15.1 | 2.4 | 2.2 | 2.2 | 2.5 | 2.9 | > 20 | 3.4 | 14.4 | 3.4 | 22.9 | 50.1 | 46.8 | 14.4 | 43.6 | 26.9 | 56.2 | 51.3 | LC50 [3]: 95.5 µM; TGI [3]: 12.9 µM; CC50 [5]: 33.1 µM; Activity (B1647): Active
3 | COc1cc(/C=C2\C(=O)Nc3c(Cl)ccc(Cl)c32)cc(OC)c1OC | – | – | – | – | – | – | – | – | – | – | – | – | – | – | – | – | – | – | – | – | Activity (B1647): Active
4 | COc1cc(/C=C2\C(=O)N(C)c3ccc(Cl)cc32)cc(OC)c1OC | 2.3 | 4.3 | 24.5 | 3.7 | 4 | 3.2 | 4.7 | 5 | > 20 | 7.4 | 28.2 | 5.9 | 36.3 | 67.6 | 81.3 | 67.6 | 85.1 | 69.2 | 85.1 | 93.3 | TGI [1]: 14.4 µM; TGI [3]: 17.4 µM; TGI [4]: 18.2 µM; TGI [5]: 11.2 µM
5 | COc1cc(/C=C2\C(=O)Nc3cc(OC(F)(F)F)ccc32)cc(OC)c1OC | 2.3 | 2.6 | – | 2.1 | 2.8 | 4.6 | 3.3 | 2.6 | > 20 | 2.9 | 14.1 | 2.9 | 11.2 | – | 33.9 | 37.1 | 34.7 | 44.7 | 51.3 | 49 | TGI [1]: 27.5 µM; LC50 [3]: 60.3 µM; TGI [4]: 10.2 µM; TGI [5]: 29.5 µM; CC50 [5]: 83.2 µM; TGI [6]: 12.6 µM; TGI [7]: 10.7 µM
6 | COc1cc(/C=C2/C(=O)N(C)c3ccc(O)cc32)cc(OC)c1OC | 2.2 | 4.3 | – | 3.2 | 4.3 | 2.8 | 5.7 | 4.9 | > 20 | 6.3 | 24.6 | 5.5 | 26.3 | 81.3 | 53.7 | 47.9 | 70.8 | 43.6 | 77.6 | 79.4 | LC50 [3]: 61.7 µM; TGI [3]: 15.1 µM; TGI [4]: 18.2 µM; CC50 [5]: 22.9 µM; TGI [6]: 22.4 µM; TGI [7]: 16.2 µM
7 | c1ccc2c(c1)[I+]c1ccccc1-2 [DIPHENYLENEIODONIUM] | – | – | – | – | – | – | – | – | – | – | – | – | – | – | – | – | – | – | – | – | fold change (FC) [10]: 0.73
8 | CC[C@]1(O)C[C@H]2CN(CCc3c([nH]c4ccccc34)[C@@](C(=O)OC)(c3cc4c(cc3OC)N(C=O)[C@H]3[C@@](O)(C(=O)OC)[C@H](OC(C)=O)[C@]5(CC)C=CCN6CC[C@]43[C@@H]65)C2)C1 [VINCRISTINE] | – | – | – | – | – | – | – | – | – | – | – | – | – | 631 | – | – | – | – | – | 316 | CC50 [5]: 316 µM
9 | COc1cc(/C=C2\C(=O)Nc3ccc(N(C)C)cc32)cc(OC)c1OC | 1.1 | 2.9 | 25.1 | 2.1 | 2.4 | 2.5 | 3.8 | 3.5 | > 20 | 4.2 | 41.7 | 3.2 | – | 81.3 | 81.3 | 81.3 | 83.2 | – | – | 81.3 | TGI [3]: 37.1 µM; TGI [4]: 34.7 µM; TGI [5]: 43.6 µM; Activity (B1647): Active; TGI [7]: 42.7 µM
10 | COc1ccc2c(c1)/C(=C\c1cc(OC)c(OC)c(OC)c1)C(=O)N2C | 1.4 | 2.4 | 14.1 | 2.7 | 2.6 | 2.6 | 3.2 | 3.1 | > 20 | 3.7 | 46.8 | 3.5 | 28.2 | 87.1 | – | 63.1 | – | 85.1 | 83.2 | – | TGI [4]: 16.6 µM
11 | COc1cc(/C=C2\C(=O)Nc3cc(Cl)ccc32)cc(OC)c1OC | 0.5 | 1.6 | – | 0.8 | 0.8 | 1.5 | 1.6 | 1.9 | 15 | 2 | – | 1.9 | – | 56.2 | 18.6 | 22.9 | 14.1 | 19 | 29.5 | 17.4 | LC50 [3]: 31.6 µM; CC50 [5]: 17 µM
12 | COc1ccc(OC)c2c1NC(=O)/C2=C\c1cc(OC)c(OC)c(OC)c1 | 2.6 | 5.5 | 20.4 | 2.2 | 4 | 4.3 | 4.5 | 5.2 | > 20 | 7.1 | 25.1 | 4.6 | 23.4 | 79.4 | 54.9 | 41.7 | 54.9 | 44.7 | 74.1 | 77.6 | TGI [1]: 14.1 µM; LC50 [3]: 64.6 µM; TGI [4]: 15.5 µM; TGI [5]: 22.9 µM; CC50 [5]: 58.9 µM; TGI [6]: 18.6 µM; TGI [7]: 18.6 µM
13 | COc1ccc(CN2C(=O)/C(=C/c3cc(OC)c(OC)c(OC)c3)c3cc(OC)ccc32)cc1 | 2.7 | 2.2 | – | 2.6 | 1.9 | 3.2 | 2.4 | 2.1 | > 20 | 2.3 | 11.2 | 2.4 | – | – | 33.9 | 7.9 | 28.8 | 23.4 | 33.1 | 50.1 | TGI [1]: 27.5 µM; LC50 [3]: 79.4 µM; TGI [3]: 13.8 µM; TGI [5]: 14.1 µM; CC50 [5]: 83.2 µM
14 | COc1ccc(CN2C(=O)/C(=C\c3cc(OC)c(OC)c(OC)c3)c3ccccc32)cc1 | 2.2 | 2.5 | 10.5 | 2.3 | 1.8 | 2.7 | 2 | 1.7 | > 20 | 2 | – | 2.6 | 21.4 | – | 26.3 | 8.3 | 45.7 | 19.5 | 38.9 | 67.6 | TGI [1]: 27.5 µM; LC50 [3]: 93.3 µM; TGI [3]: 17.4 µM; TGI [5]: 26.3 µM
